A selection: hits, their analogues and other compounds. The true share with any hit is near 3.4%.
MDM2 E3 inh: Mdm2 E3 ligase (human) inhibition. actives 0.11% (n = 210,000). signal enhancement, % at 5 µM. cell-based MDM2 ubiquitination luciferase reporter, 2 h; 0 = plate control, 100 = twice control, blank-subtracted;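 active = signal enhancement of 30% or more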;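 note: luminescence tracks abundance of the self-degrading MDM2-luciferase fusion protein; higher signal means inhibition of MDM2 E3 ligase activity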
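Buffer or medium: Cells held in DMEM | Assay system: Stable mammalian line carrying autodegrading MDM2–luciferase fusion reporter | Quantity: 2000 cells/well | Times: 4 h settle plus 2 h compound, 37 °C | Doses: One concentration, 5 µM, with 0.2% DMSO | Technique: Luminescence with SteadyLite reagent, 15 min at room temperature | Benchmarks: Plate controls and plate blanks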
ROMK primary: modulators of human ROMK potassium channel. P48048. Tet-inducible ROMK, thallium flux fluorescence; actives lie on both sides. B-score at 10 µM. actives 2% (n = 130,000). AID 1918;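 active = signal ratio slope over the read window, or its plate-corrected B-score, at least 3 SD from the plate mean, either direction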;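 note: B-score of the F/F0 ratio slope over 7 to 12 s after thallium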
PKD1 kinase inh: PKD1 (human) kinase inhibition; PKD1 kinase fluorescence polarization assay; inhibition, % (concentration not given with the values); actives 0.056% (n = 200,000); in the data active = inhibition above about 50%
Cl transport mod: modulates chloride dependent transport by human KCC2; Q9H2X9; KCC2 cells, thallium flux FluoZin-2 fluorescence; B-score of Tl+ flux slope (higher = more flux/activation; lower = inhibition) at 10 µM; actives 2.2% (n = 190,000); AID 1456;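 active = thallium flux slope and its plate-corrected score both differing from the plate sample mean at a set confidence after two filtering rounds, in either direction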;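 note: slope of fluorescence scaled to starting intensity during 10 to 20 s after thallium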
DTT redox prof: compounds producing H2O2 with reducing agent – biochemical, NIH compound library profiling, artefact control for MLSCN library redox annotation, primary screen; DTT-dependent redox cycling H2O2, phenol red/HRP absorbance; 100% = 100 µM peroxide control, 0% = buffer; activation, % at 10 µM; actives 0.03% (n = 200,000); AID 878;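 active = activation of at least 50% relative to the plate's high and low controls in the primary single-dose screen; inactive = activation below 50%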;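 note: compound incubated with DTT at 0.8 mM final as the reducing agent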
p97 inhibitor: inhibitors of human p97 ATPase; actives 0.42% (n = 220,000); recombinant p97 ATPase, Kinase-Glo ATP luminescence, 3 h; P55072; inhibition, % at 8 µM; in the data active = inhibition above about 15%;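 note: 0% = DMSO vehicle and 100% = wells lacking enzyme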
Target sequence (P55072 whole entry, looked up): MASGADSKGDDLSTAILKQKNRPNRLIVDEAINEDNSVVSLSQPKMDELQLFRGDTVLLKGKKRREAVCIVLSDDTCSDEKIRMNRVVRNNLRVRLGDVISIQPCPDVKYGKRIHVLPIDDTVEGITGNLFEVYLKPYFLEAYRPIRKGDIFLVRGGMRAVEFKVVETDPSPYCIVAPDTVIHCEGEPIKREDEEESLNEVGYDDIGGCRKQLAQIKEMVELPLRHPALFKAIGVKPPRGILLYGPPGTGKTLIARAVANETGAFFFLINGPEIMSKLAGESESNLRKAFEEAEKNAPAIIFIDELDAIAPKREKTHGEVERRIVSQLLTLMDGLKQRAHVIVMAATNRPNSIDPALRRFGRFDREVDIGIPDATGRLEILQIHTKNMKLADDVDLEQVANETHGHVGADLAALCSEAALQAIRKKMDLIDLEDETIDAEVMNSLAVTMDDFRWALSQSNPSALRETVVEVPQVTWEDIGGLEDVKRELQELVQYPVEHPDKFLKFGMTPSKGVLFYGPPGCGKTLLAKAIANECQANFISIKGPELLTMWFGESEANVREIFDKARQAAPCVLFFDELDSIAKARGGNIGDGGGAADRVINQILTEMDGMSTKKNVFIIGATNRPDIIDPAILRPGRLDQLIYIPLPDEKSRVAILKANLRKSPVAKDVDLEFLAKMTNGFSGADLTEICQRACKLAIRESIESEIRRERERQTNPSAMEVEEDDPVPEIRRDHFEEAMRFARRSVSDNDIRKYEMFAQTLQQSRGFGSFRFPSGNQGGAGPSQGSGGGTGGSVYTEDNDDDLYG
ROMK hit retest: human ROMK channel modulation, retest confirmation; AID 1917; shares compounds with ROMK primary; ROMK thallium flux, fluorescence ratio; active compounds read low; actives 54% (n = 3,000); normalized thallium flux (F/F0 slope) at 10 µM;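 active = Flux at 10 µM at least 3 SD below or above vehicle control mean in one or both replicates; inconclusive = no clear call, values can overlap the other calls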
The depositor's hits bear a star; ? = inconclusive; / = no result shown.

SMILES | MDM2 E3 inh | ROMK primary | PKD1 kinase inh | Cl transport mod | DTT redox prof | p97 inhibitor | ROMK hit retest
COCCCNCC1C(Oc2ccc(Cl)cc2)C(=O)N1c1ccccc1C (stereo not given) | -10 | -1.3 | -4 | 0.092 | 0 | -6 | /
CN(C)CCCN(C(=O)c1ccco1)c1nc2ccc(Cl)cc2s1 | -7 | -4.1* | 2 | 1.4 | -1 | 1 | ?
Cc1cnc(NC(=O)c2c(O)c3cccc4c3n(c2=O)CCC4)s1 | 8 | / | -17 | -0.59 | 0 | 5 | /
O=C(O)c1ccc2c(c1)C1C=CCC1C(c1cc3c(cc1Br)OCO3)N2 (stereo not given) | -8 | 4* | -5 | / | 0 | -5 | 0.089
CNc1ccccc1C(=O)OC | -69 | / | / | 0.69 | / | / | 0.081
O=C(CS(=O)(=O)Cc1ccccc1)N1CCN(c2cccc(C(F)(F)F)c2)CC1 | -3 | -3.2* | -4 | -1.2 | -1 | 3 | ?
COc1ccc(/C=C/C(=O)OCC(=O)NC2CCCC(C)C2C)cc1S(=O)(=O)N1CCOCC1 (stereo not given) | 0 | / | 3 | 0.46 | 0 | 6 | /
O=C(CC1Nc2cccc3cccc(c23)NC1=O)Nc1ccccc1 (stereo not given) | -5 | / | -5 | -1 | 2 | 11 | /
COc1ccccc1OCCOCCOc1ccccc1Cl | -11 | -2.8* | 0 | -2.5 | 0 | -4 | 0.074
O=C(C1CCCN(S(=O)(=O)c2ccc(Cl)cc2)C1)N(Cc1cccs1)C1CC1 (stereo not given) | -16 | -4* | -11 | -0.94 | 0 | -2 | 0.058*
C/C(=N\NC(=O)c1ccccc1)c1cc2cc([N+](=O)[O-])ccc2oc1=O | -13 | -2.9* | -5 | -1.6 | 0 | 9 | 0.055*
CSc1ccc(CN2CCN(Cc3ccc([N+](=O)[O-])cc3)CC2)cc1 | -25 | -3.9* | -5 | / | -1 | 0 | 0.054*
O=C(Cc1csc(-c2ccccc2)n1)NCc1ccccc1F | -5 | -0.47 | -9 | -3.6 | / | 4 | /
CN1CCN(C(=O)/C(C#N)=C/c2ccc(F)cc2)CC1 | -2 | -2.7* | -5 | -0.19 | 0 | 7 | 0.047*
Cn1nc(C(=O)Oc2cc(=O)n(C)c3ccccc23)c2ccccc2c1=O | -5 | 0.22 | 5 | -0.064 | 0 | -1 | /
O=C(OCCCN=C1NS(=O)(=O)c2ccccc21)c1cccs1 | -8 | -0.37 | -4 | 1.3 | 0 | 3 | /
Cc1cc(C(=O)CSc2nc3ccccc3c(=O)[nH]2)c(C)n1CC1CCCO1 (stereo not given) | -13 | -1.3 | -2 | -1.7 | 0 | 5 | /
COc1ccc(-c2cc(C(=O)Nc3cc(S(=O)(=O)N4CCOCC4)ccc3N3CCOCC3)c3ccccc3n2)cc1 | -7 | 1.8* | 3 | -1.3 | -3 | 8 | 0.065*
Cc1ccc(C2CC2C(=O)NNC(=S)Nc2cccc(Cl)c2)cc1 (stereo not given) | / | / | -2 | 0.84 | 1 | -2 | ?
COc1ccc(CNC(=O)N2CCN(c3ccc(F)cc3)CC2)cc1Cl | -7 | -3* | -6 | -1.6 | -2 | -2 | 0.075
N#Cc1c(Nc2ccccc2C(F)(F)F)s[nH]c1=O | -9 | / | / | -1.1 | / | 5 | /
CC1=CC(C)(C)N=C(Nc2nc(C)c3cc(C)cc(C)c3n2)N1 | -21 | -3.9* | -2 | 0.83 | 0 | -2 | 0.049*
O=C(Cn1cnc2cc([N+](=O)[O-])ccc2c1=O)Nc1cccc2ccccc12 | / | / | / | -1.1 | / | 6 | /
COC(=O)c1c(NC(=O)Cc2ccccc2)sc(C)c1C | -19 | / | -9 | -0.49 | 0 | -3 | /
CCc1nnc(NC(=O)CSc2nnc(-c3cc4ccccc4cc3O)n2CC)s1 | 5 | / | -1 | -1.9 | -2 | 0 | /
CCOC(=O)c1ccc(NC(=O)c2nn(C)cc2Br)cc1 | 0 | -1.6 | 0 | / | 1 | -3 | /
CN(C)CCCN1C(=O)c2cccc3c([N+](=O)[O-])ccc(c23)C1=O | -14 | -4.8* | 8 | -0.89 | 0 | 6 | 0.038*

High-throughput results (PubChem)
